One data set relates to Mus musculus. Put plainly: Induction of tear secretion in mouse lacking functional CFTR up to 250 pmol administered as single topical dose up to 6 hrs by phenol red thread test. The settings on record: in vivo, topical_or_ocular. In a few lines:
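CF mice lacking functional CFTR; single ocular dose of 250 pmol in 2.5 μL ophthalmic vehicle, both eyes, vehicle control. Tear volume by phenol red thread 10 s in lateral canthus under isoflurane, measured before and at timed points after dosing. 5 mice, 10 eyes per condition.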

Data set [1] is described as follows: Metabolic stability in rat hepatic microsomes assessed as parent compound remaining at 5 uM after 60 mins in presence of NADPH by LC-MS analysis. The format is ADME, Microsome. Particulars: liver microsomes, read-out: Stability. In a few lines:
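Compound at 5 μM incubated at 37 °C with rat liver microsomes (1 mg/mL) in potassium phosphate buffer with 1 mM NADPH; quenched with ice-cold EtOAc, centrifuged, supernatant analysed by LC/MS (C18, water/acetonitrile with 0.1% formic acid gradient, UV 254 nm) for parent remaining; mean ± SEM, n = 3.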
For orientation: Liver microsomes are vesicles of endoplasmic reticulum, rich in cytochrome P450 enzymes.

Structures are written as SMILES.

Turning to `CNc1nc(Nc2ccccc2)nc(OCC(F)(F)C(F)F)n1`, the Activity result in the data set on Mus musculus is “Non-Toxic”.
With `CCN(CC)c1nc(Nc2ccc3ncsc3c2)nc(OC(C(F)(F)F)C(F)(F)F)n1`, the remaining at 1 h, 5 µM in data set [1] was determined as 60%.

For the origin of these results see ChEMBL document CHEMBL3997791, “Nanomolar-Potency Aminophenyl-1,3,5-triazine Activators of the Cystic Fibrosis Transmembrane Conductance Regulator (CFTR) Chloride Channel for Prosecretory Therapy of Dry Eye Diseases” (J Med Chem, 2017).
